Test results published in ChEMBL document CHEMBL3992526, “Antagonizing NOD2 Signaling with Conjugates of Paclitaxel and Muramyl Dipeptide Derivatives Sensitizes Paclitaxel Therapy and Significantly Prevents Tumor Metastasis” (J Med Chem, 2017).
Each block holds one molecule with its values, some of them ahead of it. Calls of active or inactive are those of the source. The rule behind the calls is not given here.

Tests used:
[1] = AUC (0 to t) in tumor of LLC tumor bearing C57BL/6N mouse at 18 mg/kg, iv up to 24 hrs by LC-MS/MS analysis; format: ADME, organism-based, Neoplasm; conditions: in vivo
How it was run: (§1)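 Tumour-tissue pharmacokinetics in LLC tumour-bearing mice after a single iv injection of PTX at 18 mg/kg, equimolar to the conjugate at 30 mg/kg. Analyte concentrations were measured in tumour tissue over time (n=5 mice). Tmax is given in h and Cmax in nmol/g.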

[2] = Cmax in tumor of LLC tumor bearing C57BL/6N mouse at 18 mg/kg, iv by LC-MS/MS analysis; format: ADME, organism-based, Neoplasm; set-up: dose 18 mg/kg, route intravenous; conditions: in vivo; how it was run: as §1
[3] = target: T1, Nucleotide-binding oligomerization domain-containing protein 2 (Homo sapiens, UniProt Q9HC29); assay: Inhibition of MDP-induced human NOD2 signaling expressed in HEK-Blue cells preincubated for 3 hrs followed by MDP-stimulation for 20 hrs by spectrophotometry based SEAP reporter gene assay; format: cell-based
[4] = Tmax in tumor of LLC tumor bearing C57BL/6N mouse at 18 mg/kg, iv by LC-MS/MS analysis; format: ADME, organism-based, Neoplasm
How it was run: (§2)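 Mice bearing LLC tumors were given a single iv injection at equimolar doses: the conjugate at 30 mg/kg or paclitaxel at 18 mg/kg. Tumor tissue was sampled over time. Intact conjugate, released paclitaxel and MDA-linker were quantified in tumor tissue (nmol/g). Tmax and Cmax were taken from tumor concentration profiles, n=5 per group.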

[5] = Drug level in tumor of LLC tumor bearing C57BL/6N mouse treated with MTC-220 at 30 mg/kg, iv up to 24 hrs by LC-MS/MS analysis relative to paclitaxel alone; format: ADME, organism-based, Neoplasm; conditions: in vivo; how it was run: as §2
[6] = tested on: Lewis lung carcinoma cell line; assay: Antitumor activity against mouse LLC cells implanted in iv dosed C57BL/6N mouse assessed as tumor growth inhibition; format: functional, organism-based
[7] = Cytotoxicity against HEK-Blue cells expressing human NOD2 assessed as reduction in cell growth at 1.5625 to 50000 nM preincubated for 3 hrs followed by MDP-stimulation for 20 hrs by SRB assay; format: cell-based; conditions: 50 µM
[8] = target: T1, Nucleotide-binding oligomerization domain-containing protein 2; assay: Activation of human NOD2 signaling expressed in HEK-Blue cells incubated for 3 hrs by spectrophotometry based SEAP reporter gene assay; format: cell-based
[9] = Cytotoxicity against HEK-Blue cells expressing human NOD2 assessed as reduction in cell growth at 1.5625 to 50000 nM incubated for 3 hrs by SRB assay; format: cell-based; conditions: 50 µM
[10] = target: T1, Nucleotide-binding oligomerization domain-containing protein 2; assay: Inhibition of MDP-stimulated NOD2 activation in human PBMC derived macrophages assessed as reduction in NOD2-mediated NF-kB signaling by measuring decrease in IkBalpha level preincubated for 1 hr followed by MDP-stimulation for 1 hr by Western blot method
[11] = target: T1, Nucleotide-binding oligomerization domain-containing protein 2; assay: Inhibition of MDP-stimulated human NOD2 activation expressed in HEK-Blue cells assessed as reduction in NOD2-mediated MAPK signaling by measuring decrease in phosphorylated JNK level preincubated for 1 hr followed by MDP-stimulation for 1 hr by Western blot method; format: cell-based
[12] = target: Receptor-interacting serine/threonine-protein kinase 2 (Homo sapiens) (UniProt O43353); assay: Inhibition of recombinant human N-terminal GST-tagged RIP2 (1 to 299 residues) expressed in baculovirus infected Sf9 cells at 10 uM using MBP as substrate incubated for 60 mins in presence of ATP by ADP-Glo assay
[13] = target: T1, Nucleotide-binding oligomerization domain-containing protein 2; assay: Inhibition of MDP-stimulated NOD2 activation in human PBMC derived macrophages assessed as reduction in NOD2-mediated MAPK signaling by measuring decrease in phosphorylated JNK level preincubated for 1 hr followed by MDP-stimulation for 1 hr by Western blot method
[14] = target: T1, Nucleotide-binding oligomerization domain-containing protein 2; assay: Inhibition of His-tagged and FLAG-tagged NOD2 (unknown origin) self-oligomerization expressed in HEK293T cells at 10 uM preincubated for 1 hr followed by MDP stimulation for 15 mins by co-immunoprecipitation assay; format: cell-based
[15] = tested on: Lewis lung carcinoma cell line; assay: (§3) Potentiation of paclitaxel-induced antitumor activity against mouse LLC cells implanted in C57BL/6N mouse assessed as reduction in tumor weight at 30 mg/kg, iv administered once in every two days and paclitaxel treatment once in every four days measured 4 weeks after implantation; format: functional, organism-based
[16] = tested on: Lewis lung carcinoma cell line; assay: as §3, with “inhibition of lung” for “reduction in”, “metastasis” for “weight”, “implantation relative to control” for “implantation”; format: functional
[17] = target: T1, Nucleotide-binding oligomerization domain-containing protein 2; assay: Inhibition of MDP-stimulated NOD2 activation in human PBMC derived macrophages assessed as reduction in NOD2-mediated NF-kB signaling by measuring decrease in phosphorylated RIP2 level preincubated for 1 hr followed by MDP-stimulation for 1 hr by Western blot method
[18] = target: T1, Nucleotide-binding oligomerization domain-containing protein 2; assay: Inhibition of MDP-stimulated human NOD2 activation expressed in HEK-Blue cells assessed as reduction in NOD2-mediated NF-kB signaling by measuring decrease in IkBalpha level preincubated for 1 hr followed by MDP-stimulation for 1 hr by Western blot method; format: cell-based
[19] = target: T1, Nucleotide-binding oligomerization domain-containing protein 2; assay: Inhibition of MDP-stimulated human NOD2 activation expressed in HEK-Blue cells assessed as reduction in NOD2-mediated NF-kB signaling by measuring decrease in phosphorylated RIP2 level preincubated for 1 hr followed by MDP-stimulation for 1 hr by Western blot method; format: cell-based
[20] = target: T1, Nucleotide-binding oligomerization domain-containing protein 2; assay: Inhibition of MDP-stimulated human NOD2 activation expressed in HEK-Blue cells assessed as reduction in NOD2-mediated MAPK signaling by measuring decrease in phosphorylated p38 level preincubated for 1 hr followed by MDP-stimulation for 1 hr by Western blot method; format: cell-based
[21] = target: T1, Nucleotide-binding oligomerization domain-containing protein 2; assay: Inhibition of MDP-induced human NOD2 signaling expressed in HEK-Blue cells at 10 uM preincubated for 3 hrs followed by MDP-stimulation for 20 hrs by spectrophotometry based SEAP reporter gene assay relative to control; format: cell-based
[22] = target: T1, Nucleotide-binding oligomerization domain-containing protein 2; assay: Inhibition of MDP-stimulated NOD2 activation in human PBMC derived macrophages assessed as reduction in NOD2-mediated MAPK signaling by measuring decrease in phosphorylated ERK1/2 level preincubated for 1 hr followed by MDP-stimulation for 1 hr by Western blot method
[23] = target: T1, Nucleotide-binding oligomerization domain-containing protein 2; assay: Inhibition of NOD2 signaling in human PBMC derived macrophages assessed as inhibition of MDP-induced IL-6 mRNA expression at 1 to 10 uM preincubated for 1 hr followed by MDP-stimulation for 90 mins by RT-PCR method
[24] = tested on: Lewis lung carcinoma cell line; assay: Antitumor activity against mouse LLC cells implanted in C57BL/6N mouse assessed as reduction in tumor weight at 30 mg/kg, iv administered once in every two days measured 4 weeks after implantation; format: functional, organism-based
[25] = target: T1, Nucleotide-binding oligomerization domain-containing protein 2; assay: Inhibition of MDP-stimulated human NOD2 activation expressed in HEK-Blue cells assessed as reduction in NOD2-mediated MAPK signaling by measuring decrease in phosphorylated ERK1/2 level preincubated for 1 hr followed by MDP-stimulation for 1 hr by Western blot method; format: cell-based
[26] = Cytotoxicity against HEK-Blue cells expressing human NOD2 assessed as reduction in cell growth at 0.3125 to 10000 nM preincubated for 3 hrs followed by MDP-stimulation for 20 hrs by SRB assay; format: cell-based; conditions: 10 µM
[27] = target: T1, Nucleotide-binding oligomerization domain-containing protein 2; assay: Inhibition of MDP-stimulated NOD2 activation in human PBMC derived macrophages assessed as reduction in NOD2-mediated MAPK signaling by measuring decrease in phosphorylated p38 level preincubated for 1 hr followed by MDP-stimulation for 1 hr by Western blot method
[28] = tested on: Lewis lung carcinoma cell line; assay: Antitumor activity against mouse LLC cells implanted in C57BL/6N mouse assessed as inhibition of lung tumor metastasis at 30 mg/kg, iv administered once in every two days measured 4 weeks after implantation; format: functional, organism-based
[29] = Cytotoxicity against HEK-Blue cells expressing human NOD2 assessed as reduction in cell growth at 0.3125 to 10000 nM incubated for 3 hrs by SRB assay; format: cell-based; conditions: 10 µM
[30] = Cmax in tumor of LLC tumor bearing C57BL/6N mouse assessed as MDA-linker level at 30 mg/kg, iv by LC-MS/MS analysis; format: ADME, organism-based, Neoplasm; set-up: dose 30 mg/kg, route intravenous; conditions: in vivo
How it was run: (§4)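 LLC tumor-bearing mice received a single iv injection at 30 mg/kg; tumor tissue was sampled over time and assayed for intact conjugate and its metabolites PTX and MDA-linker. Tmax in h and Cmax in nmol/g tumor were reported, n=5 mice.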

[31] = Cmax in tumor of LLC tumor bearing C57BL/6N mouse at 30 mg/kg, iv by LC-MS/MS analysis; format: ADME, organism-based, Neoplasm; set-up: dose 30 mg/kg, route intravenous; conditions: in vivo; how it was run: as §4
[32] = Cmax in tumor of LLC tumor bearing C57BL/6N mouse assessed as paclitaxel level at 30 mg/kg, iv by LC-MS/MS analysis; format: ADME, organism-based, Neoplasm; set-up: dose 30 mg/kg, route intravenous; conditions: in vivo; how it was run: as §4
[33] = AUC (0 to t) in tumor of LLC tumor bearing C57BL/6N mouse assessed as paclitaxel level at 30 mg/kg, iv up to 24 hrs by LC-MS/MS analysis; format: ADME, organism-based, Neoplasm; conditions: in vivo; how it was run: as §4
[34] = AUC (0 to t) in tumor of LLC tumor bearing C57BL/6N mouse at 30 mg/kg, iv up to 24 hrs by LC-MS/MS analysis; format: ADME, organism-based, Neoplasm; conditions: in vivo; how it was run: as §4
[35] = Tmax in tumor of LLC tumor bearing C57BL/6N mouse assessed as paclitaxel level at 30 mg/kg, iv by LC-MS/MS analysis; format: ADME, organism-based, Neoplasm; conditions: in vivo; how it was run: as §4
[36] = AUC (0 to t) in tumor of LLC tumor bearing C57BL/6N mouse assessed as MDA-linker level at 30 mg/kg, iv up to 24 hrs by LC-MS/MS analysis; format: ADME, organism-based, Neoplasm; conditions: in vivo; how it was run: as §4
[37] = Tmax in tumor of LLC tumor bearing C57BL/6N mouse assessed as MDA-linker level at 30 mg/kg, iv by LC-MS/MS analysis; format: ADME, organism-based, Neoplasm; conditions: in vivo; how it was run: as §4

T1 sequence (Q9HC29 whole entry, the tested form may be a part): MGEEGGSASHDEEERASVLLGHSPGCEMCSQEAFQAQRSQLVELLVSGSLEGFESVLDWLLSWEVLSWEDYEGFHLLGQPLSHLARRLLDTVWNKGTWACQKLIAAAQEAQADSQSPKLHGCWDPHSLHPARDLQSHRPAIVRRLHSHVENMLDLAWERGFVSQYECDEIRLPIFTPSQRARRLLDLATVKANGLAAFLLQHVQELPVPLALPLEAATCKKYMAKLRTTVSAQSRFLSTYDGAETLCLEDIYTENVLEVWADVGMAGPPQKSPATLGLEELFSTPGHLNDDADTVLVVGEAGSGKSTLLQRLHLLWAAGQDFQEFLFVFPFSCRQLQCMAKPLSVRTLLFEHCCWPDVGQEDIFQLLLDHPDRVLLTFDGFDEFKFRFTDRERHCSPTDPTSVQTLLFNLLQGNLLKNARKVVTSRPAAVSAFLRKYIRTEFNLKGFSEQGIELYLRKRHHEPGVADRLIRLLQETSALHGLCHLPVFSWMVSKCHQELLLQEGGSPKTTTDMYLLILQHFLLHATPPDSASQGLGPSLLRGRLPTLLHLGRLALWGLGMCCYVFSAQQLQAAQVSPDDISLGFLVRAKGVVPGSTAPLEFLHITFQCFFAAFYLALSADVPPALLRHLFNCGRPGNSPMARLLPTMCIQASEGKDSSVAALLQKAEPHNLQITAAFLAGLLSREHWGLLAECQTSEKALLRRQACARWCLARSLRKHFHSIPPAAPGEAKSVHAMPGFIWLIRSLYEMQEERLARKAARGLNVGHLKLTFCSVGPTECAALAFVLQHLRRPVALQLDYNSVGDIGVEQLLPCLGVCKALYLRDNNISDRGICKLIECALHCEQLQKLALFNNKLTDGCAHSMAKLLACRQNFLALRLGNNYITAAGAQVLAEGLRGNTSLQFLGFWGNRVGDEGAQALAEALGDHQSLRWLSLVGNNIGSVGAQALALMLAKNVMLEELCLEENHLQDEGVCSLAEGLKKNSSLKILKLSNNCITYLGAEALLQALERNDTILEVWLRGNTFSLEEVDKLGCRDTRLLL
Chain of Receptor-interacting serine/threonine-protein kinase 2 (Homo sapiens) (O43353 whole entry, the tested form may be a part): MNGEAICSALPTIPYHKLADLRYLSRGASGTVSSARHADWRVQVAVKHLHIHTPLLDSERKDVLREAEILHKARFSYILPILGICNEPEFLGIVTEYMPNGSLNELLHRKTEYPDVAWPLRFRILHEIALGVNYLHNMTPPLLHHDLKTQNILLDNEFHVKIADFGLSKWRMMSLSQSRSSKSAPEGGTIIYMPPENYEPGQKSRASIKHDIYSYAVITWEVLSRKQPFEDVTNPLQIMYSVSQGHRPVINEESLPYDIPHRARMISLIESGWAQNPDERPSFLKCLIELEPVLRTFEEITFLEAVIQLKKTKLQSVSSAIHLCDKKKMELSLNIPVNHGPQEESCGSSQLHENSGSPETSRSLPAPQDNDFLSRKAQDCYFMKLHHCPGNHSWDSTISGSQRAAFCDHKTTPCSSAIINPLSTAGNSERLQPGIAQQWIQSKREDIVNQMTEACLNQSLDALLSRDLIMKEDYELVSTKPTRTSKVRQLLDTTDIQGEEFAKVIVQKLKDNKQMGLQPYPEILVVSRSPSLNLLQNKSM

- AUCt [1]: 46.62 nmol·h/g
- Cmax [2]: 4.85 nmol/g
- IC50 [3]: 7.94 µM
- Tmax [4]: 1.05 h
- fold change (FC) [5]: 2
Structure (SMILES): CC(=O)O[C@H]1C(=O)[C@@]2(C)[C@H]([C@H](OC(=O)c3ccccc3)[C@]3(O)C[C@H](OC(=O)[C@H](O)[C@@H](NC(=O)c4ccccc4)c4ccccc4)C(C)=C1C3(C)C)[C@]1(OC(C)=O)CO[C@@H]1C[C@@H]2O [PACLITAXEL]

- Activity [8]: inactive
- inhibition activity call (active/not active) [3]: inactive
Structure (SMILES): C[C@H](NC(=O)/C=C/c1ccc(Cl)cc1)C(=O)N[C@H](CCC(=O)N[C@@H](CCCCNC(=O)CCC(=O)O)C(N)=O)C(N)=O
- TGI [6]: inactive
- Activity [7]: Non-Toxic
- Activity [9]: Non-Toxic

- inhibition [10]: Dose-dependent effect
- inhibition [11]: Dose-dependent effect
- inhibition [12]: inactive
- inhibition [13]: Dose-dependent effect
- inhibition [14]: Active
- inhibition [17]: Dose-dependent effect
- inhibition [18]: Dose-dependent effect
- inhibition [19]: Dose-dependent effect
- inhibition [20]: Dose-dependent effect
- inhibition [21]: 50%
- inhibition [22]: Dose-dependent effect
- inhibition [23]: Active
- inhibition [25]: Dose-dependent effect
- inhibition activity call (active/not active) [3]: Active
- inhibition [27]: Dose-dependent effect
Structure (SMILES): CC(=O)O[C@H]1C(=O)[C@@]2(C)[C@H]([C@H](OC(=O)c3ccccc3)[C@]3(O)C[C@H](OC(=O)[C@H](OCCC(=O)NCCCC[C@H](NC(=O)CC[C@@H](NC(=O)[C@H](C)NC(=O)/C=C/c4ccc(Cl)cc4)C(N)=O)C(N)=O)[C@@H](NC(=O)c4ccccc4)c4ccccc4)C(C)=C1C3(C)C)[C@]1(OC(C)=O)CO[C@@H]1C[C@@H]2O
- TGI [15]: Active
- fold change (FC) [16]: 2
- TGI [24]: inactive
- Activity [26]: Non-Toxic
- inhibition [28]: inactive
- Activity [29]: Non-Toxic

Structure (SMILES): CC(=O)O[C@H]1C(=O)[C@@]2(C)[C@H]([C@H](OC(=O)c3ccccc3)[C@]3(O)C[C@H](OC(=O)[C@H](OC(=O)CCC(=O)NCCCC[C@H](NC(=O)CC[C@@H](NC(=O)[C@H](C)NC(=O)/C=C/c4ccc(Cl)cc4)C(N)=O)C(N)=O)[C@@H](NC(=O)c4ccccc4)c4ccccc4)C(C)=C1C3(C)C)[C@]1(OC(C)=O)CO[C@@H]1C[C@@H]2O
- Cmax [30]: 1.01 nmol/g
- Cmax [31]: 15.39 nmol/g
- Cmax [32]: 5.83 nmol/g
- AUCt [33]: 89.63 nmol·h/g
- AUCt [34]: 211.02 nmol·h/g
- Tmax [35]: 12 h
- AUCt [36]: 16.27 nmol·h/g
- Tmax [37]: 10.4 h
